Source: ChEMBL document CHEMBL1154855 (Eur J Med Chem, 2010)
pEC50, pIC50: −log10 of the molar value. In brackets after ≈: the same amount, converted by molar mass.

Legend:
HeLa [1] = assay: Cytotoxicity against VSV infected human HeLa cells by trypan blue exclusion method; assay type: cell-based; conditions: hela
Method in brief: (§1)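 Uninfected confluent cultures were run in parallel with the infected cultures. Medium was replaced by 1 ml maintenance medium with serial compound concentrations; cell controls received no compound. Cultures were incubated at 37 °C. After 2 and 7 days, compound was withdrawn and viability was determined by trypan blue exclusion.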

Coxsackievirus B4 [2] = assay: Antiviral activity against Human coxsackievirus B4 infected in human HeLa cells assessed as protection from virus-induced cytopathogenicity after 2 days by MTT assay; assay type: functional, organism-based; conditions: Enterovirus B, 48 h
Vero [3] = assay: Cytotoxicity against PIV 3 infected african green monkey Vero cells by trypan blue exclusion method; assay type: cell-based; conditions: chlorocebus sabaeus, vero; method in brief: as §1
Vero [4] = assay: Cytotoxicity against Reovirus 1 infected african green monkey Vero cells by trypan blue exclusion method; assay type: cell-based; conditions: chlorocebus sabaeus, vero; method in brief: as §1
[5] = test system: Respiratory syncytial virus; assay: Antiviral activity against Respiratory syncytial virus infected in human HeLa cells assessed as protection from virus-induced cytopathogenicity after 4 days by MTT assay; assay type: functional, organism-based; conditions: 96 h
HEL [6] = assay: Cytotoxicity against VSV infected HEL cells by trypan blue exclusion method; assay type: cell-based; conditions: human, hel; method in brief: as §1
Human alphaherpesvirus 1 [7] = assay: Antiviral activity against acyclovir-sensitive Herpes simplex virus 1 KOS infected in HEL cells assessed as protection from virus-induced cytopathogenicity after 2 to 3 days by MTT assay; assay type: functional, organism-based; conditions: Human alphaherpesvirus 1, KOS
[8] = test system: Mammalian orthoreovirus 1; assay: Antiviral activity against Reovirus 1 infected in african green monkey Vero cells assessed as protection from virus-induced cytopathogenicity after 6 to 7 days by MTT assay; assay type: functional, organism-based; conditions: Mammalian orthoreovirus 1, Vero
in vitro = conditions: human, HeLa cells
HEL [9] = assay: Cytotoxicity against Herpes simplex virus 2 G infected HEL cells by trypan blue exclusion method; assay type: cell-based; conditions: human, hel; method in brief: as §1
HEL [10] = assay: Cytotoxicity against acyclovir-sensitive Herpes simplex virus 1 KOS infected HEL cells by trypan blue exclusion method; assay type: cell-based; conditions: human; method in brief: as §1
Human alphaherpesvirus 2 = assay: Antiviral activity against Herpes simplex virus 2 G infected in HEL cells assessed as protection from virus-induced cytopathogenicity after 2 to 3 days by MTT assay; assay type: functional, organism-based; conditions: Human alphaherpesvirus 2, strain G
Felid alphaherpesvirus 1 = assay: Antiviral activity against Feline herpesvirus infected in cat CRFK cells assessed as protection from virus-induced cytopathogenicity by MTT assay; assay type: functional, organism-based; conditions: Felid alphaherpesvirus 1, CRFK
HeLa [11] = assay: Cytotoxicity against Respiratory syncytial virus infected human HeLa cells by trypan blue exclusion method; assay type: cell-based; conditions: hela; method in brief: as §1
[12] = Cytotoxicity against HIV1 3B-infected human MT4 cells by MTT assay; assay type: cell-based; conditions: MT4 cells infected with HIV-1 3B
Method in brief: (§2)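 MT-4 cells (3 × 10^4 per well) were cultured in microdilution trays with various concentrations of compound, then incubated 5 days at 37 °C, and viable cell number was read by MTT.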

[13] = test system: Vesicular stomatitis virus; assay: Antiviral activity against VSV infected in HEL cells assessed as protection from virus-induced cytopathogenicity after 1 to 2 days by MTT assay; assay type: functional, organism-based
[14] = Selectivity index, ratio of CC50 for HIV2 ROD infected human MT4 cells to IC50 for […] ROD; assay type: functional
Vero [15] = assay: Cytotoxicity against Sindbis virus infected african green monkey Vero cells by trypan blue exclusion method; assay type: cell-based; conditions: chlorocebus sabaeus, vero; method in brief: as §1
HEL [16] = assay: Cytotoxicity against Herpes simplex virus 1 KOS infected HEL cells by trypan blue exclusion method; assay type: cell-based; conditions: human, hel; method in brief: as §1
[17] = Cytotoxicity against Feline herpesvirus infected cat CRFK cells by trypan blue exclusion method; assay type: cell-based, Felis catus; conditions: crfk; method in brief: as §1
Escherichia coli = assay: Antibacterial activity against Escherichia coli after 24 hrs by broth microdilution method; assay type: functional
Method in brief: (§3)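 Clinical isolates. Each dilution received 100 μl of 0.5 McFarland fresh culture. Solvent (DMSO), growth and standard controls were included. Tubes were incubated at 37 °C for 24 h. MIC is the highest dilution showing no turbidity. Tests were run in triplicate, with at least two repetitions.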

[18] = test system: Vesicular stomatitis virus; assay: Antiviral activity against VSV infected in human HeLa cells assessed as protection from virus-induced cytopathogenicity after 1 to 2 days by MTT assay; assay type: functional, organism-based
Influenza A virus [19] = assay: Antiviral activity against Influenza A virus H3N2 infected in MDCK cells assessed as protection from virus-induced cytopathogenicity after 6 to 7 days by MTT assay; assay type: functional, organism-based
Human alphaherpesvirus 1 [20] = assay: Antiviral activity against Herpes simplex virus 1 KOS infected in HEL cells assessed as protection from virus-induced cytopathogenicity after 2 to 3 days by MTT assay; assay type: functional, organism-based; conditions: Human alphaherpesvirus 1, KOS
[21] = test system: Human immunodeficiency virus 2; assay: Antiviral activity against HIV2 ROD infected in human MT4 cells assessed as protection from virus-induced cytopathogenicity after 5 days by MTT assay; assay type: functional, organism-based; conditions: Human immunodeficiency virus 2, ISOLATE ROD, MT4, 120 h
Method in brief: (§4)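 MT-4 cells at 3 × 10^4 per well were infected with HIV (IIIB or ROD) at 50% cell culture infective doses. Graded compound concentrations were added immediately after infection. Plates were incubated for 5 days at 37 °C and viable cells were counted by MTT.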

Sindbis virus = assay: Antiviral activity against Sindbis virus infected in african green monkey Vero cells assessed as protection from virus-induced cytopathogenicity after 2 to 3 days by MTT assay; assay type: functional, organism-based
Feline coronavirus = assay: Antiviral activity against Feline coronavirus infected in cat CRFK cells assessed as protection from virus-induced cytopathogenicity by MTT assay; assay type: functional, organism-based; conditions: Alphacoronavirus 1, CRFK
HeLa [22] = assay: Cytotoxicity against Human coxsackievirus B4 infected human HeLa cells by trypan blue exclusion method; assay type: cell-based; conditions: hela; method in brief: as §1
Human respirovirus 3 = assay: Antiviral activity against PIV 3 infected in african green monkey Vero cells assessed as protection from virus-induced cytopathogenicity after 6 to 7 days by MTT assay; assay type: functional, organism-based; conditions: Human respirovirus 3, Vero
Vero [23] = assay: Cytotoxicity against Punta Toro virus infected african green monkey Vero cells by trypan blue exclusion method; assay type: cell-based; conditions: chlorocebus sabaeus, vero; method in brief: as §1
Punta Toro virus = assay: Antiviral activity against Punta Toro virus infected in african green monkey Vero cells assessed as protection from virus-induced cytopathogenicity by MTT assay; assay type: functional, organism-based
[24] = Cytotoxicity against HIV2 ROD infected human MT4 cells by MTT assay; assay type: cell-based; conditions: MT4 cells infected with HIV-2 ROD; method in brief: as §2
Influenza A virus [25] = assay: Antiviral activity against Influenza A virus H1N1 infected in MDCK cells assessed as protection from virus-induced cytopathogenicity after 6 to 7 days by MTT assay; assay type: functional, organism-based
[26] = Cytotoxicity against Feline coronavirus infected cat CRFK cells by trypan blue exclusion method; assay type: cell-based, Felis catus; conditions: crfk; method in brief: as §1
Coxsackievirus B4 [27] = assay: Antiviral activity against Human coxsackievirus B4 infected in african green monkey Vero cells assessed as protection from virus-induced cytopathogenicity after 2 days by MTT assay; assay type: functional, organism-based; conditions: Enterovirus B, 48 h
MDCK [28] = assay: Cytotoxicity against Influenza B virus infected MDCK cells by trypan blue exclusion method; assay type: cell-based, Canis lupus familiaris; conditions: dog
Proteus mirabilis = assay: Antibacterial activity against Proteus mirabilis after 24 hrs by broth microdilution method; assay type: functional; method in brief: as §3
Streptococcus viridans = assay: Antibacterial activity against Streptococcus viridans after 24 hrs by broth microdilution method; assay type: functional; method in brief: as §3
MDCK [29] = assay: Cytotoxicity against Influenza A virus subtype H3N2 infected MDCK cells by trypan blue exclusion method; assay type: cell-based, Canis lupus familiaris; conditions: dog
Klebsiella pneumoniae = assay: Antibacterial activity against Klebsiella pneumoniae after 24 hrs by broth microdilution method; assay type: functional; method in brief: as §3
[30] = test system: Human immunodeficiency virus 1; assay: Antiviral activity against HIV1 3B-infected in human MT4 cells assessed as protection from virus-induced cytopathogenicity after 5 days by MTT assay; assay type: functional, organism-based; conditions: Human immunodeficiency virus 1, 3B, MT4, 120 h; method in brief: as §4
Vero [31] = assay: Cytotoxicity against Human coxsackievirus B4 infected african green monkey Vero cells by trypan blue exclusion method; assay type: cell-based; conditions: chlorocebus sabaeus, vero; method in brief: as §1
Influenza B virus = assay: Antiviral activity against Influenza B virus infected in MDCK cells assessed as protection from virus-induced cytopathogenicity after 6 to 7 days by MTT assay; assay type: functional, organism-based
HEL [32] = assay: Cytotoxicity against Vaccinia virus infected HEL cells by trypan blue exclusion method; assay type: cell-based; conditions: human, hel; method in brief: as §1

COc1cc(/C=C/C(=O)CC(=O)/C=C/c2ccc(OC(=O)[C@H](Cc3ccccc3)NC(=O)[C@@H](N)Cc3c[nH]c4ccccc34)c(OC)c2)ccc1OC(=O)[C@H](Cc1ccccc1)NC(=O)[C@@H](N)Cc1c[nH]c2ccccc12
CC50 (HeLa [1]): 96 nM
pEC50 (Coxsackievirus B4 [2]): < 7.72
CC50 (Vero [3]): 19 nM
CC50 (Vero [4]): 96 nM
pEC50 [5]: < 7.72
CC50 (HEL [6]): 19 nM
pEC50 (Human alphaherpesvirus 1 [7]): < 7.42
pEC50 [8]: < 7.72
selectivity ratio (in vitro): 9
CC50 (HEL [9]): 19 nM
CC50 (HEL [10]): 19 nM
pEC50 (Human alphaherpesvirus 2): < 7.42
pEC50 (Felid alphaherpesvirus 1): < 7.02
CC50 (HeLa [11]): 96 nM
CC50 [12]: > 94 nM
pEC50 [13]: < 7.42
Ratio CC50/IC50 [14]: <1
CC50 (Vero [15]): 96 nM
CC50 (HEL [16]): 96 nM
CC50 [17]: > 96 nM
MIC (Escherichia coli): 0.43 µM (≈ 0.445 µg/mL)
pEC50 [18]: 7.96
pEC50 (Influenza A virus [19]): < 7.02
pEC50 (Human alphaherpesvirus 1 [20]): < 7.72
pIC50 [21]: 6.97
pEC50 (Sindbis virus): < 7.72
pEC50 (Feline coronavirus): < 7.02
CC50 (HeLa [22]): 96 nM
pEC50 (Human respirovirus 3): < 7.42
CC50 (Vero [23]): 96 nM
pEC50 (Punta Toro virus): < 7.72
CC50 [24]: > 107 nM
pEC50 (Influenza A virus [25]): < 7.02
CC50 [26]: > 96 nM
pEC50 (Coxsackievirus B4 [27]): < 7.72
CC50 (MDCK [28]): 46 nM
MIC (Proteus mirabilis): 0.43 µM (≈ 0.445 µg/mL)
MIC (Streptococcus viridans): 0.43 µM (≈ 0.445 µg/mL)
CC50 (MDCK [29]): 46 nM
MIC (Klebsiella pneumoniae): 0.43 µM (≈ 0.445 µg/mL)
pIC50 [30]: 7.03
CC50 (Vero [31]): 96 nM
pEC50 (Influenza B virus): < 7.02
CC50 (HEL [32]): 19 nM
